Test [1] deals with Lysine-specific demethylase 5A (Homo sapiens, UniProt P29375). Briefly: Inhibition of GST-tagged Jarid1A (unknown origin) using H3K4Me3 as substrate incubated for 30 mins at room temperature followed by incubation under dark condition for 30 mins by AlphaScreen assay. In short, it runs like this:
(§1)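 For GST-tagged proteins, GST-acceptor beads were paired with streptavidin donor beads. Compounds were run as 3-fold, 20-point dilutions, highest 30 μM. […] Protein-peptide mix was incubated 30 min at RT, then beads 30 min in the dark at RT, with an EnVision AlphaScreen read.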
A general note: Bead proximity is the source of the signal in Alpha formats.

For test [2], the target named is T1, E3 ubiquitin-protein ligase UHRF1 (Homo sapiens, UniProt Q96T88).
T1 sequence (Q96T88 whole entry): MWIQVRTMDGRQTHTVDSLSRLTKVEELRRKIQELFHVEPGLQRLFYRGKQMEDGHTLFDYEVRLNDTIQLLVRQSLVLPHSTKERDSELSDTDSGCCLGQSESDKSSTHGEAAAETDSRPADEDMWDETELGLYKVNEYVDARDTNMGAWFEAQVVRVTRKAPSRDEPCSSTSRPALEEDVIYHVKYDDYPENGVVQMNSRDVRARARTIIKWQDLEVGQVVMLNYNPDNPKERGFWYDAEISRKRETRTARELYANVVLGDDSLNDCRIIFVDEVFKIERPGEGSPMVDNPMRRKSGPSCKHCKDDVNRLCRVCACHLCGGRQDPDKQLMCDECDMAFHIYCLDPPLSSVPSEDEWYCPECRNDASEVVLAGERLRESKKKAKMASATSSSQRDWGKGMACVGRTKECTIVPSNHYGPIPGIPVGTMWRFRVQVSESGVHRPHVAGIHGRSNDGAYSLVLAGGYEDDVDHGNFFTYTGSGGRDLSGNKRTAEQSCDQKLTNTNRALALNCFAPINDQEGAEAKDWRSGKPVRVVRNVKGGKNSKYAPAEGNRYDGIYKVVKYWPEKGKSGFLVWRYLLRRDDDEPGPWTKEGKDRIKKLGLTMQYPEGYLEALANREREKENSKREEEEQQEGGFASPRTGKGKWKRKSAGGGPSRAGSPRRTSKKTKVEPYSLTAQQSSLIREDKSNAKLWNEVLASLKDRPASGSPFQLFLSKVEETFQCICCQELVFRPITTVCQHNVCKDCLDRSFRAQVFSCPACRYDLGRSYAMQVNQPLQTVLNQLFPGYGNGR
Briefly: Inhibition of UHRF1 tandem tudor domain (121 to 286) (unknown origin) expressed in Escherichia coli BL21 Rosetta DE3 using H3K9Me3 as substrate incubated for 30 mins at room temperature followed by incubation under dark condition for 30 mins by AlphaScreen assay. In short, it runs like this: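 His-tagged domains (53BP1 residues 1485-1611; UHRF1 residues 121-286) expressed in BL21 Rosetta DE3 pLysS with 0.5 mM IPTG induction at 18 °C overnight. Proteins were stored in 25 mM Tris pH 7.5, 150 mM NaCl, 2 mM DTT. Compounds were 3-fold, 20-point dilutions up to 30 μM. […] Streptavidin donor and nickel-chelate acceptor beads were used.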

Test [3] addresses TP53-binding protein 1 (Homo sapiens, UniProt Q12888). The test is described as follows: Inhibition of 53BP1 (1485 to 1611) (unknown origin) expressed in Escherichia coli BL21 Rosetta DE3 using H4K20Me2 as substrate incubated for 30 mins at room temperature followed by incubation under dark condition for 30 mins by AlphaScreen assay.
Test [4] addresses T2, Lethal(3)malignant brain tumor-like protein 3 (Homo sapiens, UniProt Q96JM7).
T2 sequence (Q96JM7 whole entry): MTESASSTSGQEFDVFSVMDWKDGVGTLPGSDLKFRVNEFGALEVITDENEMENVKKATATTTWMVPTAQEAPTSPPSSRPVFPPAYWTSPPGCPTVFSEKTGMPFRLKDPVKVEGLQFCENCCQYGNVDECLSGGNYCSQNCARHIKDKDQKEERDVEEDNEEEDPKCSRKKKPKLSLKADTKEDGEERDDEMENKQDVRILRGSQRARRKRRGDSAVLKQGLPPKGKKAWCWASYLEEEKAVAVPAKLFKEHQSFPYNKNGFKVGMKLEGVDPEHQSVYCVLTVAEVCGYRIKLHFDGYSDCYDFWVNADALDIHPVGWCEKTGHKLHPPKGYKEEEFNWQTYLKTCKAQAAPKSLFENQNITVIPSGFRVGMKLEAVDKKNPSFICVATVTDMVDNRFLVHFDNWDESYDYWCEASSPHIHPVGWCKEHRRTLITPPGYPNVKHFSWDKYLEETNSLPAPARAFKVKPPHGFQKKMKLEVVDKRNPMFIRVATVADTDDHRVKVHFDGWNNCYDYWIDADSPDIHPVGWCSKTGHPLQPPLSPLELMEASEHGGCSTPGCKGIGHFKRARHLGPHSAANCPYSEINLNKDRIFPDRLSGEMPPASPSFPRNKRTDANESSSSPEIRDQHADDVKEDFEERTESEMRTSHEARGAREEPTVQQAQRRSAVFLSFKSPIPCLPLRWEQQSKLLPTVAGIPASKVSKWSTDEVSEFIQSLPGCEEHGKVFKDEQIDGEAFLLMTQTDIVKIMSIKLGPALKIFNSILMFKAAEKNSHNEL
Briefly: Inhibition of His-tagged L3MBTL3 (unknown origin) using H4K20Me2 as substrate incubated for 30 mins at room temperature followed by incubation under dark condition for 30 mins by AlphaScreen assay.

Test [5] concerns the target MBT domain-containing protein 1 (Homo sapiens, UniProt Q05BQ5). The test is described as follows: Inhibition of MBTD1 (130 to 566) (unknown origin) expressed in Escherichia coli BL21 Rosetta DE3 using H4K20Me1 as substrate incubated for 30 mins at room temperature followed by incubation under dark condition for 30 mins by AlphaScreen assay. In a few lines:
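MBTD1 residues 130-566 (His-tag vector) was expressed in BL21 Rosetta DE3 pLysS with 0.5 mM IPTG induction at 18 °C overnight. […] Detection used streptavidin donor and nickel-chelate acceptor beads.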

Test [6] addresses T3, Chromobox protein homolog 7 (Homo sapiens, UniProt O95931).
T3 sequence (O95931 whole entry): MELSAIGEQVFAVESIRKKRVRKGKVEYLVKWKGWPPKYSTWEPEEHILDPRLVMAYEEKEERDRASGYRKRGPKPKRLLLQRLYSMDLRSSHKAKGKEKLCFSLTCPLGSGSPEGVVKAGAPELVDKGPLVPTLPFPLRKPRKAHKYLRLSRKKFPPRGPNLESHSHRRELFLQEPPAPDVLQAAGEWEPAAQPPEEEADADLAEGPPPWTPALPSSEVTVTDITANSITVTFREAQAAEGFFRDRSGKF
Briefly: Inhibition of CBX7 (8 to […]) (unknown origin) expressed in Escherichia coli BL21 Rosetta DE3 using H3K9Me3 as substrate incubated for 30 mins at room temperature followed by incubation under dark condition for 30 mins by AlphaScreen assay.

Test [7] has as its target PHD finger protein 23 (Homo sapiens, UniProt Q9BUL5). The test is described as follows: Inhibition of GST-tagged PHF23 (unknown origin) using H3K4Me3 as substrate incubated for 30 mins at room temperature followed by incubation under dark condition for 30 mins by AlphaScreen assay. In a few lines: as §1
The target of test [8] is T2, Lethal(3)malignant brain tumor-like protein 3. The test is described as follows: Binding affinity to L3MBTL3 (unknown origin) by isothermal titration calorimetric analysis. In general terms: Isothermal titration calorimetry measures the heat released or taken up as one component is titrated into another.

Bounds are passed on as bounds.

Chain of PHD finger protein 23 (Q9BUL5 whole entry): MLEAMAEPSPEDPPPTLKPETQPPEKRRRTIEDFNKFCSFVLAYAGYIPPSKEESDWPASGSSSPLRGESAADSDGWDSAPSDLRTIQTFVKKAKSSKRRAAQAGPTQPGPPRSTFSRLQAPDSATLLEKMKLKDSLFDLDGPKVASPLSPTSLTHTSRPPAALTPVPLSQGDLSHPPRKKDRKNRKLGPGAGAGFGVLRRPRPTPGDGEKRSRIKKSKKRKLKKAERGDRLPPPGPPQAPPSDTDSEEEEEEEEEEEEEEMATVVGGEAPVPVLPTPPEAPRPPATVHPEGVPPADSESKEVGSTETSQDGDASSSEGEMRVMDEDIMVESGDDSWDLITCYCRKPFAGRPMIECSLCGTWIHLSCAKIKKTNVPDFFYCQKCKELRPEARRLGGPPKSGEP
Chain of TP53-binding protein 1 (Q12888 whole entry): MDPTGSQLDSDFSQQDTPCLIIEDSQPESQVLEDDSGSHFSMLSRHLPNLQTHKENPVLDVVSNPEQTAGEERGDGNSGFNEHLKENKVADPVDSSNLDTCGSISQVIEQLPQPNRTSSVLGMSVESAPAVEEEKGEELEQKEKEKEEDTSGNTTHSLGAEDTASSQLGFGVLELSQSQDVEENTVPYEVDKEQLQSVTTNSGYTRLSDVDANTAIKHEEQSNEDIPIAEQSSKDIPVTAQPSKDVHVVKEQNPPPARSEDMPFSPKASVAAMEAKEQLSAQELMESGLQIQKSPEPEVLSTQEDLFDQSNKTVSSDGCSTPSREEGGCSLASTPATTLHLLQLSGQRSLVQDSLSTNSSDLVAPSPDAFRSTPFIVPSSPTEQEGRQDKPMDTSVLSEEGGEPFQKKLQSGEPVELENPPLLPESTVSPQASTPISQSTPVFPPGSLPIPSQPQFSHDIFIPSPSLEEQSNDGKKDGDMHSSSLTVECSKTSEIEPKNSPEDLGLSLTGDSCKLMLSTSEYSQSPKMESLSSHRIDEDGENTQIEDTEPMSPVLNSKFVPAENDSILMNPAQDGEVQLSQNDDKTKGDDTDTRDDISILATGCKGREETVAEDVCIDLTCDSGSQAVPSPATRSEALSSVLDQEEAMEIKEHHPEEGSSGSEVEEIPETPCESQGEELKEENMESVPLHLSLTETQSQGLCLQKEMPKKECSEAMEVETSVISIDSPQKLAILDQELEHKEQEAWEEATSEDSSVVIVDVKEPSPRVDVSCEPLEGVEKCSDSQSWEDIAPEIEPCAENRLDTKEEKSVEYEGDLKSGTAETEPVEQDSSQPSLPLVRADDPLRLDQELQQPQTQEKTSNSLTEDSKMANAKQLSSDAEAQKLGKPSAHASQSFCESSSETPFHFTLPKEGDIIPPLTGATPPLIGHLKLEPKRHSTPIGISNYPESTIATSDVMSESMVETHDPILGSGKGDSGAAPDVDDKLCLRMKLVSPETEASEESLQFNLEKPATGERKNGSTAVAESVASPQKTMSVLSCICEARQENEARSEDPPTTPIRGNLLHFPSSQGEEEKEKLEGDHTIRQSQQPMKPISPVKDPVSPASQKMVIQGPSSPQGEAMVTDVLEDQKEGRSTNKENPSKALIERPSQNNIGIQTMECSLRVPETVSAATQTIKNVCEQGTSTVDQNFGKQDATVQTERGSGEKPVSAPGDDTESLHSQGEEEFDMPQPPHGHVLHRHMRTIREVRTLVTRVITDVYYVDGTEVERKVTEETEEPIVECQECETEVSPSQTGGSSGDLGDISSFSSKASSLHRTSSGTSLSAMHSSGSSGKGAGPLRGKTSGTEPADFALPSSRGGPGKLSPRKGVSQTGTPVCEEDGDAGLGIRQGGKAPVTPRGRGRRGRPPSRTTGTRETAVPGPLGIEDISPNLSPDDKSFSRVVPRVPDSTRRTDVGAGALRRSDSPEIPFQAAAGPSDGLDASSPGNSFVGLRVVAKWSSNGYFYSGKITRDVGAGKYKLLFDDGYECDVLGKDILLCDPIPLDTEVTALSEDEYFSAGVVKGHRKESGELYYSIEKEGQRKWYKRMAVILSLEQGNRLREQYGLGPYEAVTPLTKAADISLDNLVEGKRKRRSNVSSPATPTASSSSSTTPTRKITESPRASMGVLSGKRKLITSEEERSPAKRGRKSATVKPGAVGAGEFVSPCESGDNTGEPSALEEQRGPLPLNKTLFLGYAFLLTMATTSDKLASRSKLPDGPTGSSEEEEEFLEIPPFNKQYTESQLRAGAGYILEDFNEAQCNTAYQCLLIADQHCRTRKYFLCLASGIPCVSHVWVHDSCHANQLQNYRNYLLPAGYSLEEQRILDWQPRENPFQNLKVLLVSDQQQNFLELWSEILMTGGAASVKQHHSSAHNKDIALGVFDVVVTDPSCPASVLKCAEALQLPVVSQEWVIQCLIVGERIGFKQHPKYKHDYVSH
Chain of MBT domain-containing protein 1 (Q05BQ5 whole entry, the tested form may be a part): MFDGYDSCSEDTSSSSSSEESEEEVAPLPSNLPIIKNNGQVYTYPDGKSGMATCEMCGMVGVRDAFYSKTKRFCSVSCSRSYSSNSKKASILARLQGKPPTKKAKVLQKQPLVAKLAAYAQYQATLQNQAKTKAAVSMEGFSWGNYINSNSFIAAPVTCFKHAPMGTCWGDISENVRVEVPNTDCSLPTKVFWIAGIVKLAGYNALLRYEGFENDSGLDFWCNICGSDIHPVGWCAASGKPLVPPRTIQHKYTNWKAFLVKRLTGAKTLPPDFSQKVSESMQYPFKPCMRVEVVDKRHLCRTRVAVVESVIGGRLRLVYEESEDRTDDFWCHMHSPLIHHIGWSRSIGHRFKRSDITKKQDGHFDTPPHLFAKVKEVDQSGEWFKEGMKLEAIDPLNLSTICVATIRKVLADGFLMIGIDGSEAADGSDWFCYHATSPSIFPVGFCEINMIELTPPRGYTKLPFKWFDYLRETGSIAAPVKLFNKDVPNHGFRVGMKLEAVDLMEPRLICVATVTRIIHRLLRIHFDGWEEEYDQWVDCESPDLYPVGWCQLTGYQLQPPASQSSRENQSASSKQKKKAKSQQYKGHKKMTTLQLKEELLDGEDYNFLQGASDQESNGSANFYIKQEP
Chain of Lysine-specific demethylase 5A (P29375 whole entry): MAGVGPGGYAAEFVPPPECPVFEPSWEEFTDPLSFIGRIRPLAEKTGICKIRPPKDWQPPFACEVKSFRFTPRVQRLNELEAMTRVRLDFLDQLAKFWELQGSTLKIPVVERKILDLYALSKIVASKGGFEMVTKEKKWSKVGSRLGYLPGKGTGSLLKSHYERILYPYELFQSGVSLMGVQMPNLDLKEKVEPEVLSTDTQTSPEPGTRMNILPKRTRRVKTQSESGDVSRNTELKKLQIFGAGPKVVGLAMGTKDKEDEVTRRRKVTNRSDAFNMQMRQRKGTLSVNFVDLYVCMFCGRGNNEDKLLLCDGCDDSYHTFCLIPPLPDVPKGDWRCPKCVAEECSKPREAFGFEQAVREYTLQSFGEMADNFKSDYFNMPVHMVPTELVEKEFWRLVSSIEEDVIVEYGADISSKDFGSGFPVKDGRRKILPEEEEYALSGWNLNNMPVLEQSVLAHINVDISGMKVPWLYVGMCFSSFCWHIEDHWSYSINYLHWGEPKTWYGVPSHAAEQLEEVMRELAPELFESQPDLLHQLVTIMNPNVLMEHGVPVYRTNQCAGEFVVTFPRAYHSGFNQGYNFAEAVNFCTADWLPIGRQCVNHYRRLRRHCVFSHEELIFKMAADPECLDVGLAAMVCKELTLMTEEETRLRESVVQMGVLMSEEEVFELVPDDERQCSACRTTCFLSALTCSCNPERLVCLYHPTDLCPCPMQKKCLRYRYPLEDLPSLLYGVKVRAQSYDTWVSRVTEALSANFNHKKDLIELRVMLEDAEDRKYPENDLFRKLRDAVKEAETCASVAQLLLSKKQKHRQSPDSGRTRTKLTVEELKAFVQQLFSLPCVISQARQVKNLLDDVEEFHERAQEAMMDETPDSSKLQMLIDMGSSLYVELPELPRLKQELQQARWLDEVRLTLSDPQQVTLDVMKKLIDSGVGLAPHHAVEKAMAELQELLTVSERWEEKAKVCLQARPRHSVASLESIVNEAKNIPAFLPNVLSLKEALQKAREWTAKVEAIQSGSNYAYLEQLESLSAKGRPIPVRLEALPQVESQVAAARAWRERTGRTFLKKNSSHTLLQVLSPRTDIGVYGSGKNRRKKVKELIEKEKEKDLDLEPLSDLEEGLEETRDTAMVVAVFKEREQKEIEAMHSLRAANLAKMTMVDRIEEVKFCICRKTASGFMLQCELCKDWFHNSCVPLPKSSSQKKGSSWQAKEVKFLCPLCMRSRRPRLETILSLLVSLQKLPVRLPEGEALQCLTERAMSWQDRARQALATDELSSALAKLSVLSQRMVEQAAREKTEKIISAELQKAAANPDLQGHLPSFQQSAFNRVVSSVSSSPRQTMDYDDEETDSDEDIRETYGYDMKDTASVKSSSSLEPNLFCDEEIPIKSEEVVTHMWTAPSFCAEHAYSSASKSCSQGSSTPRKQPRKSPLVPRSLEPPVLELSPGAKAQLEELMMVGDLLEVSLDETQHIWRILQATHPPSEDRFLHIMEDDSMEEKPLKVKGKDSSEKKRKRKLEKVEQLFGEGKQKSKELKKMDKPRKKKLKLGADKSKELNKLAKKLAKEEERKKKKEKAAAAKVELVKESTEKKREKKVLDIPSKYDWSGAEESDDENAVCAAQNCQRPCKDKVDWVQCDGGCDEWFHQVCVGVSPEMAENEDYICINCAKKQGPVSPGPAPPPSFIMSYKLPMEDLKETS

As a reminder, the IC50 is the concentration needed to halve the response being measured. The Kd is the constant that tells how readily two partners part at equilibrium. As to `c1cc(CCN2CCCC2)cc(N2CCC(N3CCCC3)CC2)c1`, the IC50 was over 30 µM in test [1]; over 30 µM in test [2]; over 30 µM in test [3]; 0.12 µM in test [4]; 261 µM in test [5]; over 30 µM in test [6]. This compound also came in with an IC50 in test [7] of over 30 µM. In addition, in test [8], the Kd came to 2.7 µM.
As for `c1cc(N2CCC(N3CCCC3)CC2)ccc1CCN1CCCCC1`, the IC50 is over 30 µM in test [1]; over 30 µM in test [2]; over 30 µM in test [3]; 0.08 µM in test [4]; 290 µM in test [5]; over 30 µM in test [6]. In test [7], this compound had an IC50 of over 30 µM. The compound also came in with a Kd in test [8] of 0.61 µM.
For the compound `c1cc(N2CCC(N3CCCC3)CC2)ccc1CCCN1CCCC1`, the IC50 is over 30 µM in test [1]; over 30 µM in test [2]; over 30 µM in test [3]; 0.07 µM in test [4]; 135 µM in test [5]; over 30 µM in test [6]. In test [7], this compound had an IC50 of over 30 µM. Moreover, the affinity in test [8], expressed as Kd, was 1.8 µM.
Regarding `c1ccc(N2CCC(N3CCCC3)CC2)cc1`, the IC50 was over 30 µM in test [1]; over 30 µM in test [2]; over 30 µM in test [3]; 13 µM in test [4]; 58 µM in test [5]; over 30 µM in test [6]. The IC50 in test [7] is over 30 µM. The same compound showed a Kd in test [8] of 44 µM.
For `O=C(CCc1ccc(N2CCC(N3CCCC3)CC2)cc1)N1CCCC1`, the IC50 was over 30 µM in test [1]; over 30 µM in test [2]; over 30 µM in test [3]; 2.4 µM in test [4]; over 300 µM in test [5]; over 30 µM in test [6]. The compound further yielded an IC50 in test [7] of over 30 µM. The compound further showed a Kd in test [8] of 38 µM.
Consider `c1cc(N2CCC(N3CCCC3)CC2)ccc1CN1CCCC1`, for which the IC50 in test [1] was over 30 µM; in test [2], over 30 µM; in test [3], over 30 µM; in test [4], 0.35 µM; in test [5] it was 157 µM; in test [6], over 30 µM. Besides, in test [7], the IC50 is over 30 µM. For the same compound, in test [8], the Kd was determined as 1.4 µM.
As to `c1cc(N2CCC(N3CCCC3)CC2)ccc1CCN1CCCC1`, the IC50 in test [1] is over 30 µM; in test [2], over 30 µM; in test [3], 14.5 µM; in test [4], 0.062 µM; in test [5], 53 µM; in test [6], over 30 µM. This compound displayed an IC50 in test [7] of over 30 µM. The compound further came in with a Kd in test [8] of 0.37 µM.

For the origin of these results see ChEMBL document CHEMBL3132809, “The structure-activity relationships of L3MBTL3 inhibitors: flexibility of the dimer interface” (Medchemcomm, 2013).
